Results pooled from the literature.
Lines come from different studies, so protocols differ.
Target: Mitogen-activated protein kinase 12 (MAPK12, Homo sapiens, UniProt P53778)
One construct used (P53778 1-367): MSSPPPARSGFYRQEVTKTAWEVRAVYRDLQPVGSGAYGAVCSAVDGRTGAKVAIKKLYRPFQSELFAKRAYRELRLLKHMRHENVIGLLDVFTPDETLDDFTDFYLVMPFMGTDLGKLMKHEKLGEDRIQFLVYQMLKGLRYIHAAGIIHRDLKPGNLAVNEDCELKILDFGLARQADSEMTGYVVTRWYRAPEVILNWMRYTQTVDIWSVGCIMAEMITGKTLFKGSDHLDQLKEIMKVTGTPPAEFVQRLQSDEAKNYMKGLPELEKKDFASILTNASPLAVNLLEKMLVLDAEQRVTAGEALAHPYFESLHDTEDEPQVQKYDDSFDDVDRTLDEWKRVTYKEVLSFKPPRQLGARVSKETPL

| SMILES | assay | setting | endpoint | value |
| --- | --- | --- | --- | --- |
| C[C@H](c1ccc(F)cc1)N(Cc1cccc(C(=O)O)c1)C(=O)c1cnc2ccccc2c1 | cell-free assay, competition with immobilised ligand | 1 µM | remaining binding | 65% |
| Cc1ccc(Nc2nccc(N(C)c3ccc4c(C)n(C)nc4c3)n2)cc1S(N)(=O)=O | enzyme activity, inhibitor | 10 µM | inhibition | -5% |
| O=C(Nc1cccnn1)N1CCC(=Cc2cccc(Oc3ccc(C(F)(F)F)cn3)c2)CC1 | cell-free assay, competition with immobilised ligand | 1 µM | remaining binding | 100% |
| CCN(CC)CCNC(=O)c1c(C)[nH]c(/C=C2\C(=O)Nc3ccc(F)cc32)c1C | enzyme activity, inhibitor | 10 µM | inhibition | -3% |
| Oc1cccc(-c2nc(N3CCOCC3)c3oc4ncccc4c3n2)c1 | enzyme activity, inhibitor | 10 µM | remaining activity | 76% |
| CCCS(=O)(=O)Nc1ccc(F)c(C(=O)c2c[nH]c3ncc(-c4ccc(Cl)cc4)cc23)c1F | enzyme activity, inhibitor | 1 µM | inhibition | < 10% |
| Oc1ccc(-c2nc(-c3ccncc3)c(-c3ccc(F)cc3)[nH]2)cc1 | cell-free assay | 0.5 µM | remaining signal | 102% |
| N#CC1(c2ccccn2)CCN(Cc2cc(C(=O)N3CCCC3)c(=O)n3ccccc23)CC1 | cell-free assay, competition with immobilised ligand | 1 µM | remaining binding | 100% |
| O=C(Nc1cnn(-c2csc(C(=O)NC3COC3)c2)c1)Nc1c(F)cccc1Cl | enzyme activity, inhibitor | 5 µM | remaining activity | 98.3% |
| Nc1nc(NC2CCCCC2)sc1C(=O)c1ccccc1 | enzyme activity, inhibitor | 10 µM | remaining activity | 71% |
| CCOc1cc(-c2nncn2C)ccc1Nc1ncc2cc(C)nc(NCC(C)(C)C)c2n1 | enzyme activity, inhibitor, FRET | 1 µM | inhibition | < 15% |
| CCS(=O)(=O)c1cc2cc(C[C@](O)(CC(C)(C)c3ccc(F)cc3C(N)=O)C(F)(F)F)[nH]c2cn1 | cell-free assay, competition with immobilised ligand | 1 µM | remaining binding | 100% |
| CC(C)(C)c1nc(-c2cccc(NS(=O)(=O)c3c(F)cccc3F)c2F)c(-c2ccnc(N)n2)s1 | enzyme activity, inhibitor, radiometric | 1 µM | remaining activity | 102% |
| Oc1cccc(-c2nc(N3CCOCC3)c3oc4ncccc4c3n2)c1 | cell-free assay | 0.5 µM | remaining signal | 93.4% |
| Cc1cc(NC(=O)c2cccc3cc(-c4cccc5[nH]nc(N)c45)ccc23)ccc1F | enzyme activity, inhibitor | 0.1 µM | activity vs control | 83% |
| CCN(CC)c1ccc(C2=NNC(=O)CC2C)cc1[N+](=O)[O-] (stereo not shown) | enzyme activity, inhibitor | 10 µM | remaining activity | 104% |
| CCC(=O)N[C@H]1CC[C@@H](C(=O)N(C)c2ccc(-c3nc4ccccc4o3)cc2)C1 | cell-free assay, competition with immobilised ligand | 1 µM | remaining binding | 67% |
| COc1cc(Nc2cnc(C#N)c(O[C@H](C)CN(C)C)n2)ncc1-c1cnn(C)c1 | enzyme activity, inhibitor, radiometric | 1 µM | remaining activity | 89% |
| COc1cc(/C=C/C(=O)CC(=O)/C=C/c2ccc(O)c(OC)c2)ccc1O | enzyme activity, inhibitor | 1 µM | activity vs control | 101% |
